Experimental data from ChEMBL document CHEMBL3286182, “4-aminoquinolone piperidine amides: noncovalent inhibitors of DprE1 with long residence time and potent antimycobacterial activity” (J Med Chem, 2014).
≈ marks a conversion by molar mass, not a printed value. Calls of active or inactive are those of the source. No cut-off for these calls is given here.

Assays:
[1] = system: Mycobacterium tuberculosis; experiment: Antimycobacterial activity against Mycobacterium tuberculosis over expressing DprE1 after 5 days by standard microdilution method; assay type: functional; conditions: 120 h
[2] = system: Mycolicibacterium smegmatis; experiment: Ratio of IC50 for Mycobacterium smegmatis DprE1 Y321H mutant to IC50 for Mycobacterium smegmatis recombinant wild type DprE1
Method in brief: (§1)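 Recombinant M. smegmatis DprE1 (thioredoxin-6His fusion), wild type or Y321H, 75 nM. Enzyme was preincubated 30 min in FAD assay mix: 50 mM glycylglycine pH 8.5, 200 mM potassium glutamate, 10 μM FAD, 0.002% Brij-35, 2% DMSO. Reaction was started with 300 μM farnesylphosphoryl-β-D-ribofuranose, 0.01 mg/mL HRP and 50 μM amplex red at 25 °C.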

[3] = system: Mycolicibacterium smegmatis; experiment: Binding affinity to Mycobacterium smegmatis recombinant DprE1 at 0.5 to 10000 nM up to 30 mins
[4] = system: Mycobacterium tuberculosis; experiment: Antimycobacterial activity against Mycobacterium tuberculosis H37Rv after 5 days by standard microdilution method; assay type: functional; conditions: 120 h
[5] = Inhibition of Mycobacterium smegmatis recombinant DprE1 using farnesylphosphoryl-beta-D-ribofuranose as substrate assessed as conversion of amplex red to resorufin after 30 mins; set-up: species or system Mycolicibacterium smegmatis
Method in brief: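 Msm DprE1 (thioredoxin-6His fusion of Msm Rv3790) at 75 nM, preincubated 30 min with 10 μM FAD. Buffer: 50 mM glycylglycine pH 8.5, 200 mM potassium glutamate, 0.002% Brij-35, 2% DMSO, 25 °C. Started with 300 μM farnesylphosphoryl-β-D-ribofuranose, 0.01 mg/mL HRP and 50 μM Amplex Red.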

[6] = system: Mycolicibacterium smegmatis; experiment: Binding affinity to Mycobacterium smegmatis DprE1 Y321H mutant at 0.5 to 10000 nM up to 30 mins
[7] = Inhibition of Mycobacterium smegmatis DprE1 Y321H mutant using farnesylphosphoryl-beta-D-ribofuranose as substrate assessed as conversion of amplex red to resorufin after 30 mins; set-up: species or system Mycolicibacterium smegmatis; method in brief: as §1
[8] = Solubility of the compound in 0.1 M phosphate buffer at pH 7.4 after 24 hrs by UV and MS analysis; assay type: physicochemical
Candida albicans = experiment: Antimicrobial activity against Candida albicans ARC527 at 100 uM; assay type: functional, organism-based
Method in brief: (§2)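 Nonmycobacterial panel of Candida albicans, Gram-negative and Gram-positive pathogens.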

[9] = system: Mycolicibacterium smegmatis; experiment: Binding affinity to Mycobacterium smegmatis recombinant DprE1 assessed as residence time
Method in brief: (§3)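 Progress curves (fluorescence vs time) recorded at several inhibitor concentrations with 75 nM Msm DprE1 in the FAD/HRP/Amplex Red coupled assay, pH 8.5, 25 °C. A single-step reversible slow-binding model was fitted globally, with vs and vi fitted per concentration and koff and Kiapp shared. Half-life and residence time were derived from koff.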

[10] = system: Mycobacterium tuberculosis; experiment: Antimycobacterial activity against Mycobacterium tuberculosis over expressing InhA after 5 days by standard microdilution method; assay type: functional; conditions: 120 h
[11] = Intrinsic clearance in rat cryopreserved hepatocytes assessed per 10^6 cells at 1 uM up to 120 mins by LC-MS/MS analysis; assay type: ADME, cell-based, Hepatocyte; conditions: read-out: CLH
[12] = Permeability of the compound from basolateral to apical side in human Caco2 cells; assay type: ADME, cell-based; conditions: Caco-2, read-out: permeability
Mu-type opioid receptor = Mu-type opioid receptor (Homo sapiens, UniProt P35372); experiment: Inhibition of mu opioid receptor (unknown origin)
Sequence of Mu-type opioid receptor (P35372 whole entry): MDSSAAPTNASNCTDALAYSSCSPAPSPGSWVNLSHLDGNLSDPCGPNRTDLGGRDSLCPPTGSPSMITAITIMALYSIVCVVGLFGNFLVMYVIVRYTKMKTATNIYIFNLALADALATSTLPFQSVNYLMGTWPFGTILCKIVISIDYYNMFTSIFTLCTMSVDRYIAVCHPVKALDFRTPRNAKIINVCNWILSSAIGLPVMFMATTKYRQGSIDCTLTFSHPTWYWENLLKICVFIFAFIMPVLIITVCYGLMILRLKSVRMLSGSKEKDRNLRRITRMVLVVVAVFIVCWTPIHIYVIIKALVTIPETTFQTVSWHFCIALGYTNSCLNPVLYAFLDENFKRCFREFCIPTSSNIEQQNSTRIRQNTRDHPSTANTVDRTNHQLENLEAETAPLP
Method in brief: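 Secondary pharmacology panel of binding, enzyme and functional assays covering 24 molecular targets. Activity recorded as a defined Ki/IC50/EC50.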

Cytochrome P450 3A4 = Cytochrome P450 3A4 (Homo sapiens, UniProt P08684); experiment: Inhibition of CYP3A4 (unknown origin); assay type: ADME
Sequence of Cytochrome P450 3A4 (P08684 whole entry, canonical isoform): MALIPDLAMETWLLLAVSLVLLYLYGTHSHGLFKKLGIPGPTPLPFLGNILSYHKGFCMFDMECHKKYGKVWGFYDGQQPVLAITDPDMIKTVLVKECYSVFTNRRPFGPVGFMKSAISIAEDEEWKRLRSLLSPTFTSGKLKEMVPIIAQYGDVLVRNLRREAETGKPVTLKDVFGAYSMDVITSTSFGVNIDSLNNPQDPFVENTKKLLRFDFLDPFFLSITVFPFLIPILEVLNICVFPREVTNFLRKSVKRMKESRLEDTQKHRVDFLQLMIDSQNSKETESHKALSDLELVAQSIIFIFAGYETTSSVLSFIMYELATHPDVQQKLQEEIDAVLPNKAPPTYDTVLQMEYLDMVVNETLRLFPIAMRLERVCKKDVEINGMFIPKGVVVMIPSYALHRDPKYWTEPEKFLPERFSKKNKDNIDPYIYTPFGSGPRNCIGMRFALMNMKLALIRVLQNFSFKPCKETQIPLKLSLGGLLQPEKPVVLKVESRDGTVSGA
Method in brief: (§4)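 CYP inhibition IC50 measured on isoforms CYP3A4, CYP2D6, CYP2C9, CYP2C19 and CYP1A2.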

[13] = system: Mycolicibacterium smegmatis; experiment: Binding affinity to Mycobacterium smegmatis recombinant DprE1 assessed as dissociation constant; method in brief: as §3
Haemophilus influenzae [14] = experiment: Antimicrobial activity against Haemophilus influenzae ARC446 at 100 uM; assay type: functional, organism-based; method in brief: as §2
[15] = target: Voltage-gated inwardly rectifying potassium channel KCNH2 (Homo sapiens, UniProt Q12809); experiment: Inhibition of human ERG by medium-throughput electrophysiology
Sequence of Voltage-gated inwardly rectifying potassium channel KCNH2 (Q12809 whole entry): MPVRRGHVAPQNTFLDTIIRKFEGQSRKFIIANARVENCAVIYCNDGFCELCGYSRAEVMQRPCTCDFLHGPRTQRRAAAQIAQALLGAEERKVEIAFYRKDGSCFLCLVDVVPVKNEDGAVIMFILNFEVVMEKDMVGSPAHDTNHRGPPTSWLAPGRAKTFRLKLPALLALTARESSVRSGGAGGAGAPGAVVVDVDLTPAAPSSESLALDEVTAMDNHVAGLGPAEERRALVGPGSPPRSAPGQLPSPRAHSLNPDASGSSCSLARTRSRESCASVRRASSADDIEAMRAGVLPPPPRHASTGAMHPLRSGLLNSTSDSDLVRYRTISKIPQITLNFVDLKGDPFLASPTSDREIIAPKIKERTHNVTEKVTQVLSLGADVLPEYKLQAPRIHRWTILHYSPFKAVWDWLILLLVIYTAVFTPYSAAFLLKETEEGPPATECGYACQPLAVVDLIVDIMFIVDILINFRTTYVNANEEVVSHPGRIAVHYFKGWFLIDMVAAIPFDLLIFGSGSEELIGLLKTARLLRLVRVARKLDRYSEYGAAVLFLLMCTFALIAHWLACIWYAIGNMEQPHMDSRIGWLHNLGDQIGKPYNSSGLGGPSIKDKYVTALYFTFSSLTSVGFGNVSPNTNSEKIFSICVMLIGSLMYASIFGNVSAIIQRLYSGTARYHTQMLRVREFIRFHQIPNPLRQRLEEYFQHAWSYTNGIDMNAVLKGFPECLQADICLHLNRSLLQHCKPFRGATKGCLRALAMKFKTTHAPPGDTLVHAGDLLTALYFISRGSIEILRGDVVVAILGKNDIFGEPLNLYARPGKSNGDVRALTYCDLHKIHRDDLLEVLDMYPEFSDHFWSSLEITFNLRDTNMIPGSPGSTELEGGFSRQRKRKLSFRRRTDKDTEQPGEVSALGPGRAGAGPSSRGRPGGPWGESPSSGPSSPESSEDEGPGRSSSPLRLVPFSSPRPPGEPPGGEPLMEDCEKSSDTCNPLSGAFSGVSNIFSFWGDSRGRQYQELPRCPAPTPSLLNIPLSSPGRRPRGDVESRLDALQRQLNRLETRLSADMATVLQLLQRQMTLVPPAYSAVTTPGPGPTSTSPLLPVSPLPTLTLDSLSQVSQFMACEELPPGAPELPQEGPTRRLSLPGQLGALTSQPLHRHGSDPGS

Pseudomonas aeruginosa [16] = experiment: Antimicrobial activity against Pseudomonas aeruginosa ARC546 at 100 uM; assay type: functional, organism-based; method in brief: as §2
Cytochrome P450 2C9 = Cytochrome P450 2C9 (Homo sapiens, UniProt P11712); experiment: Inhibition of CYP2C9 (unknown origin); assay type: ADME; method in brief: as §4
Sequence of Cytochrome P450 2C9 (P11712 whole entry): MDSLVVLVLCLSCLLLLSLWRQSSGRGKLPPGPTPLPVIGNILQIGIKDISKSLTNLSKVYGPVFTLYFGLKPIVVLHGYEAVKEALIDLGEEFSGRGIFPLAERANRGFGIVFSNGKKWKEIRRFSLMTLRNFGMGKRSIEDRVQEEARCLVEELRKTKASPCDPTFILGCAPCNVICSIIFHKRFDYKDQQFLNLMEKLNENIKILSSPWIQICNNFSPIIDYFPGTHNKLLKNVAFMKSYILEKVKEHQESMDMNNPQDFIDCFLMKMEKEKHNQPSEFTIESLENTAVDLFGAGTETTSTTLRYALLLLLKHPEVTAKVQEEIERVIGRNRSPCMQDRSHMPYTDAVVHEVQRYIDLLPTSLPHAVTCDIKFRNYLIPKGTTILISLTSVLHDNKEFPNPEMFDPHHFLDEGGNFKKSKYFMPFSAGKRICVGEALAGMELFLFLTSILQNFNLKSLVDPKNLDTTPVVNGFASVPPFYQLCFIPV

Klebsiella pneumoniae = experiment: Antimicrobial activity against Klebsiella pneumoniae ARC1865 at 100 uM; assay type: functional, organism-based; method in brief: as §2
[17] = Permeability of the compound from apical to basolateral side in human Caco2 cells; assay type: ADME, cell-based; conditions: Caco-2, read-out: permeability
[18] = system: Mycolicibacterium smegmatis; experiment: Binding affinity to Mycobacterium smegmatis recombinant DprE1 assessed as half life; method in brief: as §3
[19] = system: Mycolicibacterium smegmatis; experiment: Antimicrobial activity against Mycobacterium smegmatis mc2155 at 100 uM; assay type: functional, organism-based; conditions: str. MC2 155
[20] = system: Mycobacterium tuberculosis; experiment: Antimycobacterial activity against Mycobacterium tuberculosis over expressing TopA after 5 days by standard microdilution method; assay type: functional; conditions: 120 h
[21] = system: Mycolicibacterium smegmatis; experiment: Antimicrobial activity against Mycobacterium smegmatis ATCC 607 at 100 uM; assay type: functional, organism-based
[22] = Intrinsic clearance in human liver microsomes at 1 uM up to 30 mins by LC-MS/MS analysis; assay type: ADME; conditions: read-out: CLH
[23] = system: Mycobacterium tuberculosis; experiment: Antimycobacterial activity against Mycobacterium tuberculosis H37Rv under hypoxic condition after 6 days by resazurin assay; assay type: functional; conditions: 144 h
Escherichia coli [24] = experiment: Antimicrobial activity against Escherichia coli ARC524 at 100 uM; assay type: functional, organism-based; method in brief: as §2
Cytochrome P450 2C19 = Cytochrome P450 2C19 (Homo sapiens, UniProt P33261); experiment: Inhibition of CYP2C19 (unknown origin); assay type: ADME; method in brief: as §4
Sequence of Cytochrome P450 2C19 (P33261 whole entry): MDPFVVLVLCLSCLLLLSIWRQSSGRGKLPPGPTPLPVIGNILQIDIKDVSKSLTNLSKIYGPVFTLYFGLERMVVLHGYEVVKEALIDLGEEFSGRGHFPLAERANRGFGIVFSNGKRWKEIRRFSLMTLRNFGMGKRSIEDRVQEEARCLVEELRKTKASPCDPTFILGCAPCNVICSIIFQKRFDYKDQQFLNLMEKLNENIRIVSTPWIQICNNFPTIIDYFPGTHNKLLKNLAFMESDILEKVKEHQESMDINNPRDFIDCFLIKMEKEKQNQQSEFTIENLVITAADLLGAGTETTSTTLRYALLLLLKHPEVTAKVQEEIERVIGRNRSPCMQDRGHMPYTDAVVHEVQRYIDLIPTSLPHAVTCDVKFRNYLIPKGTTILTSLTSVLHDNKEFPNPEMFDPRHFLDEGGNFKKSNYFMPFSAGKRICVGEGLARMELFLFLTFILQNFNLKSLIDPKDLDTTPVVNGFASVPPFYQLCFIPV

[25] = Octanol-water partition coefficient, log D of the compound by shake-flask method; assay type: physicochemical
Haemophilus influenzae [26] = experiment: Antimicrobial activity against Haemophilus influenzae ARC158 at 100 uM; assay type: functional, organism-based; method in brief: as §2
Pseudomonas aeruginosa [27] = experiment: Antimicrobial activity against Pseudomonas aeruginosa ARC545 at 100 uM; assay type: functional, organism-based; method in brief: as §2
Cytochrome P450 2D6 = Cytochrome P450 2D6 (Homo sapiens, UniProt P10635); experiment: Inhibition of CYP2D6 (unknown origin); assay type: ADME; method in brief: as §4
Sequence of Cytochrome P450 2D6 (P10635 whole entry): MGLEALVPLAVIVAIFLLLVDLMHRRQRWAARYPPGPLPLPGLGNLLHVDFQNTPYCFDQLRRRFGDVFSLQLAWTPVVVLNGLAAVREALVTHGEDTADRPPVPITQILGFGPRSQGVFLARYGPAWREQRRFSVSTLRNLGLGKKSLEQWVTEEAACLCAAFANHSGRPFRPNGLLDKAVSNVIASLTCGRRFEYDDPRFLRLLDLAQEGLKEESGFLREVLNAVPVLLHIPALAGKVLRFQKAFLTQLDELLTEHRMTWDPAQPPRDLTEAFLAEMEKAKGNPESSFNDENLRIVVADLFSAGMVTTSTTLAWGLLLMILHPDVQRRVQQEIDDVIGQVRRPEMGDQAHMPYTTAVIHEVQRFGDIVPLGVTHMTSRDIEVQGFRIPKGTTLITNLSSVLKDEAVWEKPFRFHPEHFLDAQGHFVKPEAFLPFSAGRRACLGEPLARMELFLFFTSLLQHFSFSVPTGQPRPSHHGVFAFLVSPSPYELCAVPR

Escherichia coli [28] = experiment: Antimicrobial activity against Escherichia coli ARC523 at 100 uM; assay type: functional, organism-based; method in brief: as §2
Cytochrome P450 1A2 = target: T1, Cytochrome P450 1A2 (Homo sapiens, UniProt P05177); experiment: Inhibition of CYP1A2 (unknown origin); assay type: ADME; method in brief: as §4
T1 sequence (P05177 whole entry): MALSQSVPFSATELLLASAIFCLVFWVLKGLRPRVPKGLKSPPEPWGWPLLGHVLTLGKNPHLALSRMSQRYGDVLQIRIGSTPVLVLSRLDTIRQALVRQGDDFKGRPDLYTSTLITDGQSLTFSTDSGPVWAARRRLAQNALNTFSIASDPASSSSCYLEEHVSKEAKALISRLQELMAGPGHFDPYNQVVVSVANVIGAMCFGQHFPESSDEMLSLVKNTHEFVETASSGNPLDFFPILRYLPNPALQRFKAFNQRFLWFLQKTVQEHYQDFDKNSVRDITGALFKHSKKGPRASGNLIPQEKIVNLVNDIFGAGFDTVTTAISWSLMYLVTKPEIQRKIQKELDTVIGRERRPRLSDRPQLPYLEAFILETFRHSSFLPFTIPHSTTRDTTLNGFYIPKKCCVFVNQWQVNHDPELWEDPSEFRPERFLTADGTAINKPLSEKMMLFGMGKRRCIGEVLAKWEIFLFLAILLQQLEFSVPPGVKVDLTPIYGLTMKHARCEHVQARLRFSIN

[29] = Cytotoxicity against human A549 cells after 72 hrs by resazurin based fluorescence assay; assay type: cell-based; conditions: read-out: MIC
Method in brief: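 Cytotoxicity read as MMIC, the MIC on the A549 cell line.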

Streptococcus pneumoniae = experiment: Antimicrobial activity against Streptococcus pneumoniae ARC548 at 100 uM; assay type: functional, organism-based; method in brief: as §2
[30] = system: Mycobacterium tuberculosis; experiment: Antimycobacterial activity against Mycobacterium tuberculosis H37Rv at >MIC after 21 to 28 days; assay type: functional
[31] = Fraction unbound in human plasma at 20 uM after 18 hrs by equilibrium dialysis method; assay type: ADME, cell-free
Staphylococcus aureus = experiment: Antimicrobial activity against Staphylococcus aureus ARC517 at 100 uM; assay type: functional, organism-based; method in brief: as §2
[32] = system: Mycobacterium tuberculosis; experiment: Antimycobacterial activity against Mycobacterium tuberculosis over expressing PimA after 5 days by standard microdilution method; assay type: functional; conditions: 120 h

In the case of `Cn1ncc(C(=O)N2[C@@H]3CC[C@H]2C[C@@H](Nc2cc(=O)[nH]c4ccc(F)cc24)C3)c1Cl`, the MIC [1] is reported as 6.25 µM (≈ 2.69 µg/mL), the fold change (FC) [2] is reported as 12 and the Activity [3] is reported as “Active”. The MIC [4] was 0.39 µM (≈ 0.168 µg/mL), the IC50 [5] was 30 nM and the Activity [6] was “Active”. For the same compound, the IC50 [7] was 550 nM.
For `Cn1ncc(C(=O)N2CCC(Nc3cc(=O)[nH]c4ccccc34)CC2)c1Cl`, the solubility at 24 h [8] was 255 µM (≈ 98.4 µg/mL), the Activity (Candida albicans) was “inactive” and the TIME [9] was 1.73 h. The MIC [10] was 6.3 µM (≈ 2.43 µg/mL), the hepatocyte CLint at 1 µM [11] was 1.5 µL/min/1e6 cells and the Papp B→A [12] was 14 ×10⁻⁶ cm/s. For the same compound, the IC50 (Mu-type opioid receptor) was 21900 nM, the INH (Cytochrome P450 3A4) was over 30 µM and the Kdiss [13] was 0.00016 s⁻¹. For the same compound, the Activity (Haemophilus influenzae [14]) was “inactive”, the IC50 [15] was over 100000 nM and the Activity (Pseudomonas aeruginosa [16]) was “inactive”. For the same compound, the INH (Cytochrome P450 2C9) was over 30 µM, the Activity (Klebsiella pneumoniae) was “inactive” and the Papp A→B [17] was 0.5 ×10⁻⁶ cm/s. The MIC [1] was over 100 µM, the fold change (FC) [2] was over 63 and the T1/2 [18] was 1.2 h. The Activity [19] was “inactive”, the MIC [20] was 3.1 µM (≈ 1.2 µg/mL) and the Activity [21] was “inactive”. The microsomal CLint at 1 µM [22] was under 4 µL/min/mg, the IC80 [23] was over 100000 nM and the Activity (Escherichia coli [24]) was “inactive”. The INH (Cytochrome P450 2C19) was over 30 µM, the logD [25] was 1.6 and the Activity (Haemophilus influenzae [26]) was “inactive”. The MIC [4] was 6.25 µM (≈ 2.41 µg/mL), the Activity (Pseudomonas aeruginosa [27]) was “inactive” and the INH (Cytochrome P450 2D6) was over 30 µM. The Activity (Escherichia coli [28]) was “inactive”, the INH (Cytochrome P450 1A2) was over 30 µM and the MCC at 72 h [29] was over 200 µM. The IC50 [5] was 150 nM, the Activity (Streptococcus pneumoniae) was “inactive” and the MBC [30] was 6.3 µM (≈ 2.43 µg/mL). For the same compound, the IC50 [7] was over 10000 nM, the fraction unbound at 18 h, 20 µM [31] was 0.3 and the Activity (Staphylococcus aureus) was “inactive”. For the same compound, the MIC [32] was 3.1 µM (≈ 1.2 µg/mL).
